Columns and labels:
MDA-MB-231 [1] = assay: Antiproliferative activity against human MDA-MB-231 cells after 72 hrs by MTT assay; format: functional, cell-based; settings: MDA-MB-231, 72 h
Outline: (§1)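 Cells attached for 24 h, then exposed 72 h to analogue in Me2SO or Me2SO alone (final Me2SO 0.1%), with media and compound renewed after 48 h. Viable cells were measured by MTS tetrazolium reduction in three replicates. Top concentration tested per compound was 2.5, 5, 10, 20 or 100 μM.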

[2] = molecular target: T1, Tyrosine-protein phosphatase non-receptor type 11 (Homo sapiens, UniProt Q06124); assay: Inhibition of SHP2 overexpressed in human KG1 cells; format: cell-based, KG-1
T1 sequence (Q06124 whole entry): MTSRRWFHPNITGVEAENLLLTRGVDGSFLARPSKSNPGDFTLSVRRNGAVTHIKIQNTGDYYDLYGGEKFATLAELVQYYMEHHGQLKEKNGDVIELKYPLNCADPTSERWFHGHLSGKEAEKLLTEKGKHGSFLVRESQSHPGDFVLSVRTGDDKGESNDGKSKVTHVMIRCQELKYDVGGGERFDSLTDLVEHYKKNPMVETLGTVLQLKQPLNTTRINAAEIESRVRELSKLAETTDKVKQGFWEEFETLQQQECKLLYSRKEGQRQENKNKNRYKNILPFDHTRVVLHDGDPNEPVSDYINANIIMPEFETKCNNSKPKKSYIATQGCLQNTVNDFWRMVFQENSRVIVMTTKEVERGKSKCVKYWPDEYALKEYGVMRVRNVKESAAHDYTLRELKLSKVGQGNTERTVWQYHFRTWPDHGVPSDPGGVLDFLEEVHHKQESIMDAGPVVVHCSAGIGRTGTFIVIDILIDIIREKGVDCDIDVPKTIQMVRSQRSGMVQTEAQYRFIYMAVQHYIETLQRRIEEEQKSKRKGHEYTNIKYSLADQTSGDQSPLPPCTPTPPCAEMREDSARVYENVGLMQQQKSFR
Outline: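 Shp-2 PTP activity was measured as hydrolysis of the fluorogenic substrate 6,8-difluoro-4-methylumbelliferyl phosphate in the presence of analogue in Me2SO or Me2SO alone (final concentration 5%).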

DU-145 [3] = assay: Antiproliferative activity against human DU145 cells after 72 hrs by MTT assay; format: functional, cell-based; settings: DU-145, 72 h; outline: as §1
DU-145 [4] = assay: Antiproliferative activity against human DU145 cells at 5 uM after 72 hrs by MTT assay; format: functional; settings: DU-145, 72 h; outline: as §1
MDA-MB-231 [5] = assay: Antiproliferative activity against human MDA-MB-231 cells at 5 uM after 72 hrs by MTT assay; format: functional; settings: MDA-MB-231, 72 h; outline: as §1
[6] = Antiproliferative activity against human KG1 AML cells after 48 hrs by MTT assay; format: functional, cell-based; settings: in the assay text read “by hemocytometer cell counting” for “by MTT assay”
Outline: (§2)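 KG-1 cells in 5% FBS medium attached overnight, then treated 48 h with analogue in Me2SO or Me2SO alone (final 0.1%). Cells were harvested and counted by hemocytometer in triplicate wells. Highest concentration evaluated was 5 μM.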

[7] = molecular target: T2, Nuclear receptor subfamily 0 group B member 2 (Homo sapiens) (UniProt Q15466); assay: Displacement of [5,5'-3H2]AHPN from human recombinant GST-SHP at 50 uM by liquid scintillation counting relative to 3-Cl-AHPC
T2 sequence (whole entry): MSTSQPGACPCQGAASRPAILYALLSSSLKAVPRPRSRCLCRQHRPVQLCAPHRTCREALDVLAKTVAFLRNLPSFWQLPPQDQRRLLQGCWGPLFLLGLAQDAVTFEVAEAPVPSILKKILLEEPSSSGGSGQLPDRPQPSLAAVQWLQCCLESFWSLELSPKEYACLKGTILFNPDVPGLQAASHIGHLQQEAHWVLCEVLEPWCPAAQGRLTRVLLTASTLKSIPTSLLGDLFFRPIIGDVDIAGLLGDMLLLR
Outline: (§3)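 Recombinant GST–human SHP was bound to glutathione–Sepharose beads and incubated 2 h with 5 nM [5,5′-3H2]AHPN with or without competitor (1.0, 5.0 or 50 μM). Beads were washed twice and counted. Displacement was expressed relative to 50 μM 3-Cl-AHPC set as 100%.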

[8] = Antiproliferative activity against human H292 cells at 5 uM after 72 hrs by MTT assay; format: functional; settings: NCI-H292, 72 h; outline: as §1
KG-1 [9] = assay: Induction of apoptosis in human KG1 cells at 1.0 uM […] by acridine orange staining; format: functional
KG-1 [10] = assay: Induction of apoptosis in human KG1 cells after 48 hrs by acridine orange staining; format: functional, cell-based; settings: KG-1, 48 h
[11] = Antiproliferative activity against human H292 cells after 72 hrs by MTT assay; format: functional, cell-based; settings: NCI-H292, 72 h; outline: as §1
[12] = Antiproliferative activity against human KG1 AML cells at 5 uM after 48 hrs by MTT assay; format: functional; settings: in the assay text read “by hemocytometer cell counting” for “by MTT assay”; outline: as §2
KG-1 [13] = assay: Induction of apoptosis in human KG1 cells at 5.0 uM […] by acridine orange staining; format: functional
MDA-MB-231 [14] = assay: Antiproliferative activity against human MDA-MB-231 cells at 100 uM after 72 hrs by MTT assay; format: functional; settings: MDA-MB-231, 72 h; outline: as §1
[15] = Antiproliferative activity against human H292 cells at 100 uM after 72 hrs by MTT assay; format: functional; settings: NCI-H292, 72 h; outline: as §1
DU-145 [16] = assay: Antiproliferative activity against human DU145 cells at 100 uM after 72 hrs by MTT assay; format: functional; settings: DU-145, 72 h; outline: as §1
[17] = molecular target: T3, Nuclear receptor subfamily 0 group B member 2 (Homo sapiens, UniProt Q15466); assay: Displacement of [5,5'-3H2]AHPN from human recombinant GST-SHP by liquid scintillation counting relative to 3-Cl-AHPC; outline: as §3
T3 sequence (Q15466 whole entry): T2 sequence (whole entry)

[18] = Antiproliferative activity against human H292 cells at 10 uM after 72 hrs by MTT assay; format: functional; settings: NCI-H292, 72 h; outline: as §1
DU-145 [19] = assay: Antiproliferative activity against human DU145 cells at 10 uM after 72 hrs by MTT assay; format: functional; settings: DU-145, 72 h; outline: as §1
MDA-MB-231 [20] = assay: Antiproliferative activity against human MDA-MB-231 cells at 10 uM after 72 hrs by MTT assay; format: functional; settings: MDA-MB-231, 72 h; outline: as §1
KG-1 [21] = assay: Induction of apoptosis in human KG1 cells at 25 uM […] by acridine orange staining; format: functional
[22] = Growth inhibition of human HL60R cells at 1.0 uM after 24 hrs by hemocytometer; format: functional; settings: read-out: GI
Outline: (§4)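 HL-60R cells in medium with 5% FBS attached overnight, then received analogue in Me2SO or vehicle (final Me2SO 0.1%) for 24 h. Cells were harvested and counted in triplicate wells with a hemocytometer.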

[23] = Induction of apoptosis in human HL60R cells at 1.0 uM after 24 hrs by acridine orange staining; format: functional
Outline: (§5)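 KG-1, HL-60R (24 h) or MDA-MB-231 (96 h) cells in 5% FBS medium attached overnight, then were treated with analogue in Me2SO or vehicle (final 0.1% Me2SO). Apoptotic cells were scored by acridine orange staining on at least three replicates. Tested concentrations were 0.1–5.0 μM, plus 25 μM for KG-1.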

MDA-MB-231 [24] = assay: Induction of apoptosis in human MDA-MB-231 cells at 1.0 uM after 96 hrs by acridine orange staining; format: functional; outline: as §5
[25] = Induction of apoptosis in human HL60R cells at 0.1 uM after 24 hrs by acridine orange staining; format: functional; outline: as §5
[26] = Growth inhibition of human HL60R cells at 0.1 uM after 24 hrs by hemocytometer; format: functional; settings: read-out: GI; outline: as §4
[27] = Growth inhibition of HMVE cells at 0.5 uM after 72 hrs by alamar blue method; format: cell-based; settings: human, HMVE cells; read-out: GI
MDA-MB-231 [28] = assay: Induction of apoptosis in human MDA-MB-231 cells at 2.0 uM after 96 hrs by acridine orange staining; format: functional; outline: as §5
[29] = Growth inhibition of HMVE cells after 72 hrs by alamar blue method; format: cell-based; settings: Homo sapiens

| SMILES | IC50 (MDA-MB-231 [1]) [µM] | IC50 [2] [µM] | IC50 (DU-145 [3]) [µM] | inhibition at 5 µM (DU-145 [4]) [%] | inhibition at 5 µM (MDA-MB-231 [5]) [%] | IC50 [6] [µM] | Activity [7] [%] | inhibition at 5 µM [8] [%] | Activity (KG-1 [9]) [%] | IC50 (KG-1 [10]) [µM] | IC50 [11] [µM] | Activity [12] [%] | Activity (KG-1 [13]) [%] | IC50 [17] [nM] | inhibition at 10 µM [18] [%] | inhibition at 10 µM (DU-145 [19]) [%] | inhibition at 10 µM (MDA-MB-231 [20]) [%] | also measured |
| --- | --- | --- | --- | --- | --- | --- | --- | --- | --- | --- | --- | --- | --- | --- | --- | --- | --- | --- |
| Nc1ccc(-c2ccc(/C=C/C(=O)O)cc2Cl)cc1C12CC3CC(CC(C3)C1)C2 | 4 | 1.83 | 1.3 | 79 | 61 | 5 | 61 | 45 | 10 | 9.3 | 6 | 50 | – | – | – | – | – | – |
| O=C(O)/C=C/c1ccc(-c2ccc(F)c(C34CC5CC(CC(C5)C3)C4)c2)c(Cl)c1 | 67 | 2.11 | 16 | – | – | > 5 | 90 | – | 0 | – | 6 | 0 | 0 | 1000 | – | – | – | inhibition at 100 µM (MDA-MB-231 [14]): 83%; inhibition at 100 µM [15]: 95%; inhibition at 100 µM (DU-145 [16]): 84% |
| O=C(O)/C=C/c1ccc(-c2ccc(O)c(C34CC5CC(CC3C5)C4)c2)c(Cl)c1 | 9.8 | 3.91 | 7.9 | – | – | 0.92 | 85 | – | 2 | 230 | 6.8 | 94 | 16 | – | 69 | 59 | 51 | – |
| CC12CC3CC(C)(C1)CC(c1cc(-c4ccc(/C=C/C(=O)O)cc4Cl)ccc1O)(C3)C2 | > 5 | 2.27 | > 5 | 23 | 7 | > 5 | 103 | 66 | 0 | 13.5 | 3.6 | 0 | 0 | 500 | – | – | – | Activity (KG-1 [21]): 83% |
| O=C(O)c1ccc2cc(-c3cccc(C45CC6CC(CC(C6)C4)C5)c3)ccc2c1 | – | – | – | – | – | – | – | – | – | – | – | – | – | – | – | – | – | inhibition of growth at 1 µM [22]: 8%; Activity [23]: 2%; Activity (MDA-MB-231 [24]): 2%; Activity [25]: 2%; inhibition of growth at 0.1 µM [26]: 4%; inhibition at 72 h, 0.5 µM [27]: 36%; Activity (MDA-MB-231 [28]): 7%; IC50 [29]: > 500 nM |
| Cc1cccc(C)c1-c1cc(-c2ccc(/C=C/C(=O)O)cc2Cl)ccc1O | > 10 | 19.9 | > 10 | – | – | > 5 | – | – | 0 | – | > 10 | 0 | 0 | – | 0 | 4 | 0 | – |
| CCC(CC)(CC)c1cc(-c2ccc(/C=C/C(=O)O)cc2Cl)ccc1O | > 5 | 5.37 | > 5 | 2 | 2 | > 5 | 90 | 5 | 3 | – | > 5 | 0 | 4 | 8000 | – | – | – | Activity (KG-1 [21]): 14% |
| CC(C)(C)C#Cc1cc(-c2ccc(/C=C/C(=O)O)cc2Cl)ccc1O | > 10 | 0.45 | > 10 | – | – | > 5 | – | – | 0 | – | > 10 | 22 | 0 | – | 14 | 13 | 4 | – |
| O=C(O)/C=C/c1ccc(-c2ccc(F)cc2)c(Cl)c1 | > 100 | 500 | > 100 | – | – | > 5 | – | – | 0 | – | 47 | 7 | 0 | – | 18 | 15 | 0 | inhibition at 100 µM (MDA-MB-231 [14]): 9%; inhibition at 100 µM [15]: 60%; inhibition at 100 µM (DU-145 [16]): 23% |
| CC(=O)Nc1ccc(-c2ccc(/C=C/C(=O)O)cc2Cl)cc1C12CC3CC(CC(C3)C1)C2 | > 5 | 4.55 | 5 | 8 | -5 | > 5 | 47 | 13 | 3 | – | > 5 | 25 | 7 | – | – | – | – | – |

Source: ChEMBL document CHEMBL1140080, “Adamantyl-substituted retinoid-derived molecules that interact with the orphan nuclear receptor small heterodimer partner: effects of replacing the 1-adamantyl or hydroxyl group on inhibition of cancer cell growth, induction of cancer cell apoptosis, and inhibition of SRC homology 2 …” (J Med Chem, 2008)
